Data from PMC10884431 (Heliyon, 2024).

Assays:
alpha-glucosidase = settings: from the lichen Parmotrema dilatatum; cited from earlier work
[1] = biological target: SARS-CoV-2 main protease (M^pro) (Severe acute respiratory syndrome coronavirus 2, UniProt P0DTD1); assay: M^pro inhibition assay; assay type: biochemical; settings: read-out: SARS-CoV-2 M^pro inhibition percentage, reference at 1 μM
[2] = biological target: HIV-1 reverse transcriptase (Human immunodeficiency virus type 1 group M subtype B, UniProt P03366); assay: HIV-1 reverse transcriptase inhibition assay; assay type: biochemical; settings: positive control at 1 μM
In short: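 Test compound in DMSO is added, then reverse transcriptase (25 nM solution), and the mix is held 30 min at room temperature. The reaction is stopped with EDTA, PicoGreen is added and endpoint fluorescence is read at 485/535 nm. % inhibition is taken against a DMSO control, minus an EDTA-pretreated blank. Nevirapine is the reference.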

macrophages = assay: Nitric oxide; assay type: cell-based; settings: positive control at 5 μM
In short: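 NO production measured by absorbance at 540 nm on a microplate reader. The assay was run in triplicate and repeated in three independent experiments.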

Compound: COC(=O)c1c(C)c(Cc2c(O)c(Oc3c(C=O)c(O)cc(C)c3C(=O)OC)c3c(c2O)C(=O)O[C@@H]3O)c(O)c(C=O)c1O [parmetherines A]
- Alpha-glucosidase inhibition (in words) (alpha-glucosidase): strong

Compound: Cc1cccc(C)c1OCC(=O)N[C@@H](Cc1ccccc1)[C@@H](O)C[C@H](Cc1ccccc1)NC(=O)[C@H](C(C)C)N1CCCNC1=O [Lopinavir]
- inhibition at 1 µM [1]: 47.7 ± 1.7%

Compound: Cc1ccnc2c1NC(=O)c1cccnc1N2C1CC1 [Nevirapine]
- HIV-1 reverse transcriptase inhibition percentage [2]: 38.3 ± 2.5%

Compound: COC(=O)c1c(C)c(Cc2c(O)c(Oc3c(C=O)c(O)cc(C)c3C(=O)OC)c3c(c2O)C(=O)O[C@@H]3OC)c(O)c(C=O)c1O [parmetherines B]
- Alpha-glucosidase inhibition (in words) (alpha-glucosidase): strong

Compound: Cc1ccc(S(=O)(=O)/C=C/C#N)cc1 [Bay 11–7082]
- % NO inhibition ±SD (macrophages): 72.5 ± 3.9%
- % Cell viability ±SD (macrophages; NO assay): 82.7 ± 5.3%
